Numbering of substitutions follows the chain as printed.
Assays:
P450 2B4 wild type = target: T1, P450 2B4 wild type (Oryctolagus cuniculus, UniProt P00178); assay: Inhibition of 7-EFC O-deethylation by imidazole inhibitors; type: biochemical, rabbit (Oryctolagus cuniculus)
T1 sequence (P00178 with tags, fused parts or gaps limits assumed): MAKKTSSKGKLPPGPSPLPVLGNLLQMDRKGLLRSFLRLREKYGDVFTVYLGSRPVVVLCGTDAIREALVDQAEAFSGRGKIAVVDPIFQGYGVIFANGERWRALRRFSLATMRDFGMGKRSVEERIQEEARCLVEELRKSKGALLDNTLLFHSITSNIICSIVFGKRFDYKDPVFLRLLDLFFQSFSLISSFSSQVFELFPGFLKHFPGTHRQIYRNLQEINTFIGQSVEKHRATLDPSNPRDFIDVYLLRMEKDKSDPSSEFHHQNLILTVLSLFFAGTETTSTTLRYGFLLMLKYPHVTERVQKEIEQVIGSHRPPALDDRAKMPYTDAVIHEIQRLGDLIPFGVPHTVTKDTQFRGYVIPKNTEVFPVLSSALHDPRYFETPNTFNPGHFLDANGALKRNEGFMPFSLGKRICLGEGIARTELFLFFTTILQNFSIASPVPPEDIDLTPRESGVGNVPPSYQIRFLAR

P450 2B4 L437A = target: T2, P450 2B4 L437A (Oryctolagus cuniculus, UniProt P00178, L437A); assay: as above; type: biochemical, rabbit (Oryctolagus cuniculus); conditions: rabbit, pH 7.4, probe 7-EFC (50 μM), O-deethylation
T2 sequence (P00178 with tags, fused parts or gaps L437A limits assumed): T1 sequence (P00178 with tags, fused parts or gaps limits assumed) with L418A

P450 2B4 E474D [1] = target: T3, P450 2B4 E474D (Oryctolagus cuniculus, UniProt P00178, E474D); assay: as above; type: biochemical, rabbit (Oryctolagus cuniculus)
T3 sequence (P00178 with tags, fused parts or gaps E474D limits assumed): T1 sequence (P00178 with tags, fused parts or gaps limits assumed) with E455D

P450 2B4 H172Q [2] = target: T4, P450 2B4 H172Q (Oryctolagus cuniculus, UniProt P00178, H172Q); assay: as above; type: biochemical, rabbit (Oryctolagus cuniculus)
T4 sequence (P00178 with tags, fused parts or gaps H172Q limits assumed): T1 sequence (P00178 with tags, fused parts or gaps limits assumed) with H153Q

P450 2B4 H172A [3] = target: T5, P450 2B4 H172A (Oryctolagus cuniculus, UniProt P00178, H172A); assay: as above; type: biochemical, rabbit (Oryctolagus cuniculus)
T5 sequence (P00178 with tags, fused parts or gaps H172A limits assumed): T1 sequence (P00178 with tags, fused parts or gaps limits assumed) with H153A

P450 2B4 H172F [4] = target: T6, P450 2B4 H172F (Oryctolagus cuniculus, UniProt P00178, H172F); assay: Spectral binding titration of imidazole ligands; parameters: species or system rabbit (Oryctolagus cuniculus); conditions: 2B4 H172F versus wild type
T6 sequence (P00178 with tags, fused parts or gaps H172F limits assumed): T1 sequence (P00178 with tags, fused parts or gaps limits assumed) with H153F
How it was run: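 Protein was the His-tagged 2B4dH construct (single mutants or wild type), expressed in TOPP3 cells and Ni-NTA purified. Spectra 350–700 nm recorded after serial 5 μl additions of 100 μM 4-CPI or bifonazole. Ks came from a tight-binding equation fit, and the 4-CPI/bifonazole Ks ratio was calculated.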

P450 2B4 E474Q = target: T7, P450 2B4 E474Q (Oryctolagus cuniculus, UniProt P00178, E474Q); assay: Inhibition of 7-EFC O-deethylation by imidazole inhibitors; type: biochemical, rabbit (Oryctolagus cuniculus)
T7 sequence (P00178 with tags, fused parts or gaps E474Q limits assumed): T1 sequence (P00178 with tags, fused parts or gaps limits assumed) with E455Q

P450 2B4 H172F [5] = target: T6, P450 2B4 H172F
P450 2B4 H172A [6] = target: T5, P450 2B4 H172A; type: biochemical, rabbit (Oryctolagus cuniculus)
P450 2B4 H172F [7] = target: T6, P450 2B4 H172F; remark: listed apart in the source
P450 2B4 mutants = type: biochemical, rabbit (Oryctolagus cuniculus); conditions: each mutant except the inactive H172F
P450 2B4 H172Q [8] = target: T4, P450 2B4 H172Q; type: biochemical, rabbit (Oryctolagus cuniculus)
P450 2B4 E474D [9] = target: T3, P450 2B4 E474D; type: biochemical, rabbit (Oryctolagus cuniculus)

| Structure (SMILES) | IC50 (P450 2B4 wild type) [µM] | IC50 at 10 min (P450 2B4 L437A) [µM] | IC50 (P450 2B4 E474D [1]) [µM] | IC50 (P450 2B4 H172Q [2]) [µM] | IC50 (P450 2B4 H172A [3]) [µM] | Ks (spectral dissociation constant) higher than wild type 2B4 (P450 2B4 H172F [4]) | IC50 (P450 2B4 E474Q) [µM] | kcat (P450 2B4 H172F [5]) [s⁻¹] | decrease (change) in kcat versus wild type (P450 2B4 H172A [6]) | substrate turnover (activity) (P450 2B4 H172F [7]) | change in KM versus wild type (P450 2B4 mutants) [fold] | decrease (change) in kcat versus wild type (P450 2B4 H172Q [8]) | decrease (change) in kcat versus wild type (P450 2B4 E474D [9]) [fold] |
| --- | --- | --- | --- | --- | --- | --- | --- | --- | --- | --- | --- | --- | --- |
| c1ccc(-c2ccc(C(c3ccccc3)n3ccnc3)cc2)cc1 (stereo not drawn) [Bifonazole, bifonazole] | 0.9 | 0.05 | 0.62 | 0.76 | 0.58 | ~ 20 times | 0.81 |  |  |  |  |  |  |
| COc1ccc2c(C(F)(F)F)cc(=O)oc2c1 [7-MFC, 7-methoxy-4-(trifluoromethyl)coumarin] |  |  |  |  |  |  |  | 0 | ~ 2 fold | inactive | < 2 | ~ 2 fold |  |
| CCOc1ccc2c(C(F)(F)F)cc(=O)oc2c1 [7-EFC, 7-ethoxy-4-(trifluoromethyl)coumarin] |  |  |  |  |  |  |  | 0 |  | inactive |  |  | > 20 |

From paper PMC3911823 (The FEBS journal, 2011)
